The source made the active and inactive calls. The rule behind the calls is not given here.

Drawing on ChEMBL document CHEMBL1240310, “Combinatorial chemistry identifies high-affinity peptidomimetics against alpha4beta1 integrin for in vivo tumor imaging” (Nat Chem Biol, 2006), this text covers Activity and inhibition for two compounds.

Experiment [1] has as its target T1, Integrin alpha-4/beta-1 (Homo sapiens) (UniProt P05556+P13612). As to the kind of experiment: Binding affinity to alpha4beta1 integrin expressed in human K562 cells by flow cytometry. Type of experiment: cell-based. Put shortly: (§1)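 Cells (0.5 × 10^6) incubated with biotinylated ligand (100 nM) for 1 h at 4 °C in TBS with 1 mM Mg2+/Mn2+, washed, then stained with SA-PE. Fluorescence of 10,000 cells read by flow cytometry. Integrin-transfected CHO lines as previously described; α4 expression probed with anti-α4 mAb P1H4 plus FITC secondary.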

Experiment [2] has as its target T1, Integrin alpha-4/beta-1 (Homo sapiens). The experiment is described as follows: Binding affinity to alpha4beta1 integrin expressed in peripheral blood lymphocytes in presence of Mn2+. Format: cell-based. Put shortly: (§2)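 Normal peripheral blood lymphocytes isolated from healthy-donor blood by Ficoll-Paque gradient. Cells (0.5 × 10^6) incubated 1 h at 4 °C with biotinylated ligand (100 nM) in TBS, then SA-PE, and 10,000 cells read by flow cytometry. Mn2+ added for integrin activation where indicated. Activation state checked with anti-β1 LIBS mAb.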

Experiment [3] relates to CHO. As to the kind of experiment: Binding affinity to human alpha4 Y202A mutant/hamster beta-1 integrin expressed in CHO cells by flow cytometry. Type of experiment: cell-based. Put shortly:
(§3)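 CHO cells stably expressing wild-type or single-Ala mutant human α4 paired with endogenous hamster β1. Cells incubated with biotinylated ligand in TBS (1 mM Mn2+), then SA-PE, and read by flow cytometry. Binding normalized to α4 expression measured with mAb B5G10. Mean ± s.d. of triplicates.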
In general terms: In flow cytometry, cells or beads pass a laser one at a time.

Experiment [4] has as its target ITGA6-ITGB1 complex (Homo sapiens) (UniProt P05556+P23229). The experiment is described as follows: Binding affinity to alpha6beta1 integrin expressed in CHO cells by flow cytometry. Type of experiment: cell-based. The method, boiled down: as §1
The test system of experiment [5] is CHO. As to the kind of experiment: Binding affinity to human alpha4 G181A mutant/hamster beta-1 integrin expressed in CHO cells by flow cytometry. Type of experiment: cell-based. Put shortly: as §3
The target in experiment [6] is T1, Integrin alpha-4/beta-1 (Homo sapiens). The experiment is described as follows: Inhibition of integrin alpha-4-beta-1-mediated Jurkat cell adhesion to VCAM-1 coated surface by BCECF fluorescence analysis. Format: cell-based.
For experiment [7], the system named is CHO. The experiment is described as follows: Binding affinity to alpha4beta1 integrin G184A mutant expressed in CHO cells by flow cytometry. Type of experiment: cell-based. Put shortly:
as §3

Experiment [8] has as its system CHO. As to the kind of experiment: Binding affinity to human alpha4 K203A mutant/hamster beta-1 integrin expressed in CHO cells by flow cytometry. Type of experiment: cell-based. The method, boiled down:
as §3

Experiment [9] deals with ITGB1-ITGA9 complex (Homo sapiens) (UniProt P05556+Q13797). As to the kind of experiment: Binding affinity to alpha9beta1 integrin expressed in CHO cells by flow cytometry. Type of experiment: cell-based. Put shortly: as §1
Experiment [10] has as its system CHO. The experiment is described as follows: Binding affinity to human alpha4 N196A mutant/hamster beta-1 integrin expressed in CHO cells by flow cytometry. Format: cell-based. Put shortly: as §3
Experiment [11] deals with T1, Integrin alpha-4/beta-1 (Homo sapiens). The experiment is described as follows: Binding affinity to alpha4beta1 integrin expressed in human HL-60 cells by flow cytometry. Format: cell-based. Put shortly:
as §1

Experiment [12] shares this target. The experiment is described as follows: Binding affinity to alpha4beta1 integrin expressed in human Reh cells by flow cytometry. Format: cell-based. Put shortly:
as §1

The test system of experiment [13] is Mus musculus. As to the kind of experiment: In vivo inhibition of alpha4beta1 integrin expressed in human Molt-4 cells xenografted into mouse at 60 nmol/kg, iv up to 44 hrs by NIRF imaging. Format: functional, organism-based. Put shortly: (§4)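 Nude (nu/nu) mice bearing subcutaneous shoulder Molt-4 xenografts (about 5 × 10^6 cells injected; tumors 0.5–1.0 cm). Probe made by complexing biotinylated ligand with SA-Alexa Fluor680 at 5:1 molar ratio, 1 h, 4 °C. Given 60 nmol kg-1 i.v. (n = 3). Imaged under pentobarbital anesthesia (60 mg kg-1 i.p.) at 0–44 h; excitation 625 nm, emission 700 nm, 30 s exposure. Tumor vs normal ROI intensities compared.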
On the technique in general: A xenograft is tissue or cells of one species grown in another, often human tumour cells in immunodeficient mice.

In experiment [14] the target is T1, Integrin alpha-4/beta-1 (Homo sapiens). As to the kind of experiment: Binding affinity to alpha4beta1 integrin expressed in CHO cells by flow cytometry. Format: cell-based. Put shortly: as §1
For experiment [15], the target named is Integrin alpha2/beta1 (Homo sapiens) (UniProt P05556+P17301). As to the kind of experiment: Binding affinity to alpha2beta1 integrin expressed in CHO cells by flow cytometry. Type of experiment: cell-based. The method, boiled down: as §1
Experiment [16] concerns CHO. The experiment is described as follows: Binding affinity to human alpha4 T189A mutant/hamster beta-1 integrin expressed in CHO cells by flow cytometry. Format: cell-based. The method, boiled down:
as §3

In experiment [17] the test system is CHO. The experiment is described as follows: Binding affinity to human alpha4 S186A mutant/hamster beta-1 integrin expressed in CHO cells by flow cytometry. Type of experiment: cell-based. The method, boiled down:
as §3

Experiment [18] concerns the target T1, Integrin alpha-4/beta-1 (Homo sapiens). As to the kind of experiment: Inhibition of integrin alpha-4-beta-1-mediated Jurkat cell adhesion to CS-1 coated surface by BCECF fluorescence analysis.
The target of experiment [19] is Integrin alpha-M/beta-2 (Homo sapiens) (UniProt P05107+P11215). The experiment is described as follows: Binding affinity to alphaMbeta2 integrin expressed in CHO cells by flow cytometry. Type of experiment: cell-based. Put shortly:
as §1

Experiment [20] relates to CHO. The experiment is described as follows: Binding affinity to human alpha4 W188A mutant/hamster beta-1 integrin expressed in CHO cells by flow cytometry. Format: cell-based. Put shortly: as §3
Experiment [21] has as its target Intercellular adhesion molecule (ICAM-1), Integrin alpha-L/beta-2 (Homo sapiens) (UniProt P20701+P05362+P05107). The experiment is described as follows: Binding affinity to alphaLbeta2 integrin expressed in CHO cells by flow cytometry. Format: cell-based. The method, boiled down: as §1
For experiment [22], the system named is CHO. The experiment is described as follows: Binding affinity to wild type human alpha4hamster beta-1 integrin expressed […] cells by flow cytometry. Type of experiment: cell-based. The method, boiled down: as §3
Experiment [23] deals with CHO. As to the kind of experiment: Binding affinity to human alpha4 Y195A mutant/hamster beta-1 integrin expressed in CHO cells by flow cytometry. Type of experiment: cell-based. Put shortly:
as §3

In experiment [24] the target is T1, Integrin alpha-4/beta-1 (Homo sapiens). The experiment is described as follows: Binding affinity to alpha4beta1 integrin expressed in peripheral blood lymphocytes. Format: cell-based. Put shortly:
as §2

The subject of experiment [25] is CHO. The experiment is described as follows: Binding affinity to human alpha4 G190A mutant/hamster beta-1 integrin expressed in CHO cells by flow cytometry. Format: cell-based. The method, boiled down:
as §3

In experiment [26] the test system is CHO. As to the kind of experiment: Binding affinity to human alpha4 Y187A mutant/hamster beta-1 integrin expressed in CHO cells by flow cytometry. Type of experiment: cell-based. The method, boiled down:
as §3

Experiment [27] addresses T1, Integrin alpha-4/beta-1 (Homo sapiens). As to the kind of experiment: Binding affinity to alpha4beta1 integrin transfected human Molt-4 cells by flow cytometry. Format: cell-based. The method, boiled down: as §1
Experiment [28] concerns CHO. As to the kind of experiment: Binding affinity to human alpha4 S185A mutant/hamster beta-1 integrin expressed in CHO cells by flow cytometry. Type of experiment: cell-based. The method, boiled down:
as §3

Experiment [29] relates to CHO. As to the kind of experiment: Binding affinity to human alpha4 N200A mutant/hamster beta-1 integrin expressed in CHO cells by flow cytometry. Format: cell-based. Put shortly: as §3
For experiment [30], the system named is CHO. As to the kind of experiment: Binding affinity to human alpha4 P183A mutant/hamster beta-1 integrin expressed in CHO cells by flow cytometry. Format: cell-based. The method, boiled down: as §3
For experiment [31], the system named is CHO. The experiment is described as follows: Binding affinity to human alpha4 K201A mutant/hamster beta-1 integrin expressed in CHO cells by flow cytometry. Type of experiment: cell-based. Put shortly:
as §3

Experiment [32] relates to CHO. The experiment is described as follows: Binding affinity to human alpha4 S191A mutant/hamster beta-1 integrin expressed in CHO cells by flow cytometry. Format: cell-based. Put shortly:
as §3

In experiment [33] the test system is Mus musculus. The experiment is described as follows: In vivo inhibition of alpha4beta1 integrin expressed in human Molt-4 cells xenografted into mouse at 60 nmol/kg, iv up to 24 hrs by NIRF imaging. Type of experiment: functional, organism-based. The method, boiled down: as §4

Sequence of Integrin alpha-M/beta-2 (Homo sapiens) (P05107 23-769 limits assumed, other chains not shown): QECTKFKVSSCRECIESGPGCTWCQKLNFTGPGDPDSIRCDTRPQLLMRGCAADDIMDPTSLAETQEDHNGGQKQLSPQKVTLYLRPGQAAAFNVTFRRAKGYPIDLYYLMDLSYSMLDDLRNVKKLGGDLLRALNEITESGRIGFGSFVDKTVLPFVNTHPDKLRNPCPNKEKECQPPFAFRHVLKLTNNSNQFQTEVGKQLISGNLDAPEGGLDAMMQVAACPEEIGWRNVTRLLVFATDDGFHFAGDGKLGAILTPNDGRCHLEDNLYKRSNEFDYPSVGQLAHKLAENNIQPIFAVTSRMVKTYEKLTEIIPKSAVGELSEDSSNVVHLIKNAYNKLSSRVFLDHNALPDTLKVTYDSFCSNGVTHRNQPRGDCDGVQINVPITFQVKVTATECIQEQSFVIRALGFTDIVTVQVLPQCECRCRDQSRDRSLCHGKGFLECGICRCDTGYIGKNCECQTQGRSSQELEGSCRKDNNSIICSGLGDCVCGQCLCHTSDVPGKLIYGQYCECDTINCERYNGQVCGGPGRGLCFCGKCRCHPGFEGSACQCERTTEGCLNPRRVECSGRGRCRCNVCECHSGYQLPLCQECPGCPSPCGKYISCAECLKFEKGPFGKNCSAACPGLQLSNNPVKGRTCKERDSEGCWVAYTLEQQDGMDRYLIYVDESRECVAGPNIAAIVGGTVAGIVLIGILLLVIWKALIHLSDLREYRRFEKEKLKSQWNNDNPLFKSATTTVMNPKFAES

On to `Cc1ccccc1NC(=O)Nc1ccc(CC(=O)N[C@@H](CCCCNC(=O)/C=C/c2cccnc2)C(=O)N[C@@H](CCCC(=O)O)C(=O)NC2(C(N)=O)CCCCC2)cc1`, for which the outcome (in experiment [1]; in experiment [2]; in the experiment with CHO [3]; with CHO [5]; in the experiment with CHO [7]; with CHO [8]) was Active. Moreover, the outcome (in the experiment on CHO [10]; in experiment [11]; in experiment [12]; in experiment [14]; in the experiment with CHO [16]; in the experiment with CHO [17]) was Active. In addition, the result (with CHO [22]; in the experiment on CHO [23]; in experiment [27]; with CHO [28]; with CHO [29]; in the experiment on CHO [30]) was Active. Further, the result in the experiment on CHO [31] and in the experiment on CHO [32] was Active. In addition, the outcome (in experiment [4]; in [9]; in experiment [15]; in experiment [19]; with CHO [20]; in experiment [21]) was inactive. The result (in [24]; in the experiment on CHO [25]; with CHO [26]) was inactive. Also, the inhibition entry (in experiment [6]; in the experiment with Mus musculus [13]; in experiment [18]) was “Active” throughout.
Regarding `Cc1ccccc1NC(=O)Nc1ccc(CC(=O)N[C@@H](CCCCNC(=O)/C=C/c2cccnc2)C(=O)N[C@@H](CCCC(=O)O)C(=O)NC2(C(=O)NCCOCCOCCNC(=O)CCC(=O)NCCOCCOCCNC(=O)CCC(=O)N[C@@H](CCCCNC(=O)CCCC[C@@H]3SC[C@@H]4NC(=O)N[C@@H]43)C(N)=O)CCCCC2)cc1`, in the experiment with Mus musculus [33], the inhibition entry is “inactive”.
